Experimental data: the EternaBench riboswitch data

Test system: MS2 coat protein
Assay: apparent Kd, MS2 coat protein; higher = weaker binding; RNA-MaP array; FMN 200 µM where present
Summary of the method: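 Green signal was scaled to red-channel RNA signal and control-cluster median Fmax, and the apparent Kd was taken as the median of filtered per-cluster binding-curve fits. The binding series used SNAP-549-labelled MS2 coat protein from 0.7 or 1.5 nM, doubling to 3 µM, on designs transcribed by stalled E. coli RNA polymerase on Illumina sequencing-chip clusters. Each series ran without and then with constant ligand in 100 mM Tris-HCl pH 7.5, 80 mM KCl, 4 mM MgCl2, BSA, DTT, yeast tRNA and Tween-20.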

[1] = designed as: OFF switch for flavin mononucleotide, no ligand
[2] = ligand present: flavin mononucleotide, designed as: OFF switch for flavin mononucleotide
[3] = designed as: ON switch for flavin mononucleotide, no ligand
[4] = ligand present: flavin mononucleotide, designed as: ON switch for flavin mononucleotide

| Sequence | apparent Kd [1] [nM] | apparent Kd [2] [nM] | apparent Kd [3] [nM] | apparent Kd [4] [nM] |
| --- | --- | --- | --- | --- |
| UACAGCUCGACAGGAUAUACAUCACUGCUUCGGCAGUGUAUCUUAAUAACAUGAGGAUCACCCAUGUAGAAGGGUCGAGCUGUA | 18.1 | 32.8 |  |  |
| UACGGACAUGAGGAUCACCCAUGUGAGGAUAUCGGUACCGAUAGCAUAAUAUAAUCGGCGAGAAGGCACAGCGU | 32.7 | 42.8 |  |  |
| UACGUACAGAAGAACUCCGGGUCCAGAAGGGACAUGAGGAUCACCCAUGUACCGUUGAUUGCUUGUCAGGAUAUGGACCCGGCC | 6.67 | 28 |  |  |
| UACUAUAAGGAGGAUAUCGUAUCGGAAACGAUACGAGAAGGCUUAACAUGAGGAUCACCCAUGUUCUUCAAUAA | 16.6 | 18.3 |  |  |
| UAGCAUUGCCUUUGGUAGUGCCUUACAUGAGGAUCACCCAUGUAGGAUAUGGUAGGCUUUGCUUACCAGAAGGACAUGGUAAUU | 52.9 | 259 |  |  |
| UAGGAGUACGUAGGAUAUGUAGGAUAUUCCUACAUGAGGAUCACCCAUGUUAGCAUGGAAGAAGGACAGAAGGACGUGCUCCUU |  |  | 1090 | 16.1 |
| UAGGGCGAGUUAUGUACAAGAUACAUGAGGAUCACCCAUGUGUAGGAUAUGACCCUCAUCGCUGGUCAGAAGGGCACGAGAAUC | 234 | 314 |  |  |
| UAGUAUCAACGAGGAUAUAAUAUGUUCAAUUUUUUAUAUUGUUUACAUGAGGAUCACCCAUGUUAUUAGAAGGCGUAUGGGAUU |  |  | 61.8 | 47.7 |
| UAGUGCGUUAGAGGAUAUUCUAAAUAAAAUAAUAAGACAUGAGGAUCACCCAUGUAUGUACAUGGGAAGAAGGCUGAUGUGCUA |  |  | 573 | 42.9 |
| UAUAAGAACGAAGGAUAUGGUUACAUGAGGAUCACCCAUGUAUUAAUAUUGAUCUAUUUUUAUAACCAGAAGGUCGAGAGUAAA | 27.4 | 39.7 |  |  |
| UAUAAGCUAGGAUAUACUAACGAAACUAAUGCAUAUAUAUAACAUGAGGAUCACCCAUGUAGAAGGAGCAGAAU | 25.5 | 23 |  |  |
| UAUAAUAUUAUAGGAUAUGGAUACGAUGCGUAUCCAGAAGGGUGAUUAUAAUAUAAUCUAUACAUGAGGAUCACCCAUGUUUAU |  |  | 301 | 121 |
| UAUACUUACGAAGGAUAUGGUUACAUGAGGAUCACCCAUGUAUGUAUAUUGAUCUUGUAUCUUAACCAGAAGGUCGUCACUAUA | 26.3 | 23.4 |  |  |
| UAUAUAUAGUAAGGAUAUGUAAAUAUUUUAUAAACAGAAGGUACUGACAUGAGGAUCACCCAUGUUUUAGUGUGGGCAUGUAGA | 79.2 | 139 |  |  |
| UAUAUAUAGUAAGGAUAUGUAUUAAUUGUAUAAACAGAAGGUACUGACAUGAGGAUCACCCAUGUUUUAGUGUGGGCAUGUAGA | 91.3 | 149 |  |  |
| UAUAUUUUUAUAGGAUAUGGAUAUGAUGCAUAUCCAGAAGGGUGAUUAUAAUAUAAUCUAUACAUGAGGAUCACCCAUGUUUAU |  |  | 242 | 72 |
| UAUCUAUUUAUGGGAUUAGAAUAUGAGGAUAUCAUUUAUUUAUACAUGAGGAUCACCCAUGUUACUGAGAAGGCAUAUUUAAUA |  |  | 13.4 | 7.47 |
| UAUCUAUUUAUGGGAUUAGAUUAUGAGGAUAUCAUUUUUUUAUACAUGAGGAUCACCCAUGUUUCUGAGAAGGCAUAUUUAAUA |  |  | 22.2 | 8.12 |
| UAUGAGCGAGGAUAUGCUUGGGACUGUCGGAAUGUGGCGGGACAUGAGGAUCACCCAUGUAGAAGGCGCGAGCG | 95.1 | 212 |  |  |
| UAUGAUUGAGGAUAUUGUACUGCUGACAUGAGGAUCACCCAUGUAUGCUAACUCGGCCGUCGAGAAGGCAAUUAUG | 141 | 51 |  |  |
| UAUGGGUGUGUGAGGAUAUACGAAGGCAGUGGCCAGUAGAAGGUACAUGAGGAUCACCCAUGUGUCCAAAAGUG | 14.1 | 18.4 |  |  |

| Sequence | apparent Kd [1] [nM] | apparent Kd [2] [nM] | apparent Kd [3] [nM] | apparent Kd [4] [nM] |
| --- | --- | --- | --- | --- |
| UAUGGUAAAGUCAGGAUAUACGUGCAGUUUUCUGGGUAGAAGGGACAUGAGGAUCACCCAUGUAUGGUAGUGUU | 118 | 142 |  |  |
| UAUGUAUUCGUAGGAUAUCCGUCGCCACCGUGUGGAGAAGGACGAACAUGAGGAUCACCCAUGUAUCAUGGUGUAGACACUUUC | 126 | 183 |  |  |
| UAUGUAUUCGUAGGAUAUCCGUCGCCACCGUGUGGAGAAGGACGAACAUGAGGAUCACCCAUGUAUCAUGGUGUAGACACUUUU | 98.4 | 154 |  |  |
| UAUGUGUCAGGAUAUGGAUUAGUUCGGGAUUCGGAACUGGUUCAGAAGGGACAUGAGGAUCACCCAUGUUUUUC | 33.1 | 169 |  |  |
| UAUGUGUCAGGAUAUUAGUAGUGUGUGGAUACAUAUAUUGCUGAGAAGGGACAUGAGGAUCACCCAUGUACCUU | 16.2 | 17.5 |  |  |
| UAUGUGUCAGGAUAUUGUUAGUUUAGUUGUUUGUAUUAGUUCGAGAAGGGACAUGAGGAUCACCCAUGUUGUUU | 30.9 | 28.6 |  |  |
| UAUGUGUGAGGAUAUGGUAAAGAUAAGAUGAUGAAAGAACUCCAGAAGGCACAUGAGGAUCACCCAUGUAGAUA | 22.8 | 45.6 |  |  |
| UAUGUUUUAGGAUAUUGUACUGCUGACAUGAGGAUCACCCAUGUAUGCUAACUCGGCUGUCGAGAAGGAGAAUAUG | 64.3 | 56 |  |  |
| UAUUAGUUAGGAUAUACAUGAGGAUCACCCAUGUCACGGGUCCACUUGUCCUAUGCGUGUAGAAGGAGCGACCC | 19.5 | 20.8 |  |  |
| UAUUAUUUAUGAUAUUAUGACAGUAGAAGGCUAUACAUGUUGAUACAUGAGGAUCACCCAUGUAUAGAGGAUAUAUACAUAAAU | 1010 | 884 |  |  |
| UAUUGCGCCGUAAAAUAACACAUGAGGAUCACCCAUGUGACACAGGAUAUGACCAGAUCAGAAAGUCAGAAGGGUGAAAACGGC |  |  | 99.6 | 21.6 |
| UAUUUAUAGCAAGGAUAUGAUUAUUAUUAUUUAUCAGAAGGUGCACAUGAGGAUCACCCAUGUUUUACAAUUUGUAAUUUAAUU | 38.6 | 25.1 |  |  |
| UAUUUUAACUAAGGAUAUCUGUAUUAUGUUGAAACAUGAGGAUCACCCAUGUUCAUGAUAUUAUAGGAGAAGGUAGAUGAAUAA |  |  | 6.75 | 6.01 |
| UCAACCGGCGCCGGUUAAACAUGAGGAUCACCCAUGUACUCCAGAAGGCCGCCCAAGAACGGAGUGGAGGAUAUGGAGGUUCUC |  |  | 45.1 | 28.7 |
| UCACGAGACUAAGGAUAUGGAGUGUCAACAUAAAACAUGAGGAUCACCCAUGUAAAGAGUACGAUUCAGAAGGUAGAGACGUGA |  |  | 43 | 25.1 |
| UCACGGGAUUGAGGAUAUAUAUUAAUUUUUACAAUAGAAGGCAAAUUUUUAGUUUUUUCACUUUACAUGAGGAUCACCCAUGUU | 27.5 | 25.5 |  |  |
| UCACGGGUUUGAGGAUAUAUAUUUAUUAUUUUAAUAGAAGGCAAAGAGAUAGUUUUUUCACUAUACAUGAGGAUCACCCAUGUU | 41.5 | 36 |  |  |
| UCACGGUAUGUAGGAUAUGCAUAGCAUUGCUAUGCAGAAGGACAUGAGGAUCACCCAUGUAUGUAUUCCAUACUAAUCCCGUGG | 5.57 | 5.66 |  |  |
| UCAGGCUUCGAGAAGGACAUGAAUCGUAGCAUUGCUACGAUCAUAGAUACAUGAGGAUCACCCAUGUAGGAUAUCGGAGUCUGC | 5.8 | 5.87 |  |  |
| UCAGGCUUCGAGAAGGACAUGAGGAUCACCCAUGUUAGUGUGAAGCAGCCGUGAGGCUGCAUCAUGUAGGAUAUCGGAGUCUGC | 25.5 | 189 |  |  |
| UCAUACAUGACAUGACAUGACAUGAGGAUCACCCAUGUUUACAAGGAUAUGUACAUGAAACAUGUACAGAAGGUGUAUUGGACU | 42.4 | 150 |  |  |
